Compound activity as filed in PubChem BioAssay.
HGIII-sPLA2 inh: human group III sPLA2 inhibitors, primary screen, biochemical, QFRET, BODIPY PC-A2 liposome substrate. Group 3 secretory phospholipase A2 (Homo sapiens), Q9NZ20. QFRET BODIPY PC-A2 liposome hydrolysis, fluorescence. inhibition, % at 12.2 µM. 370,000 compounds, 0.56% hits;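 active = inhibition above mean plus 3 SD of compounds lying within the high and low control bounds, cut at about 19% in these data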;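 note: 0% = median of test compound wells and 100% = no enzyme DMSO wells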
ARFGAP1 inh: inhibitors of rat ARFGAP1 GAP activity, primary screen, biochemical, fluorescence polarization, GDP tracer | Arfgap1-stimulated ARF1 GTP hydrolysis, GDP FP detection | inhibition, % at 16.5 µM | AID 651572, 2012 | ADP-ribosylation factor GTPase-activating protein 1 (Rattus norvegicus), Q62848 | 360,000 compounds, 0.26% hits;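 active = inhibition above a per-plate limit, mean inhibition of low control wells plus 3 SD, cut at about 25% in these data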;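 note: 0% = DMSO wells with enzyme and 100% = wells lacking Arfgap1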
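Assay system: purified rat His6-Arfgap1 residues 1-136 (GAP domain); Reagent: human Δ17 ARF1 bound to GTP; Dosing: 16.5 µM single point, 1.26% DMSO; Times: GTP hydrolysis reaction 2 h at 25 °C; Signal: FP, GDP Alexa 633 tracer displaced from anti-GDP antibody, 620/688 nm; Measure: % inhibition from polarization.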
SKKanGAS inh: S. pyogenes SKKanGAS growth inhibitors in kanamycin, primary screen, streptokinase expression inhibitor project, SKKanGAS strain, BacTiter-Glo luminescence | inhibition, % at 7.5 µM | 6 h | AID 1662, 2009 | 300,000 compounds, 1.3% hits;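 active = mean replicate score, as percent of positive control median, at least 50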;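 note: strain carries kanamycin resistance gene driven by streptokinase promoter and grows in 40 µg/ml kanamycin; loss of luminescence reflects streptokinase promoter inhibition or plain growth inhibition; 0% = median of DMSO wells and 100% = positive control at its reference dose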
ASAP1 inh: inhibitors of human ASAP1 ArfGAP activity, primary screen, biochemical, fluorescence polarization. Arf-GAP with SH3 domain, ANK repeat and PH domain-containing protein 1 (Homo sapiens), …. ASAP1-stimulated ARF1 GTP hydrolysis, GDP FP detection. inhibition, % at 16.5 µM. 360,000 compounds, 0.19% hits. AID 624377, 2012; in the data active = inhibition above about 25%;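 note: 0% = vehicle with enzyme and substrate and 100% = no enzyme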
Target sequence (Q9ULH1 325-724 limits assumed): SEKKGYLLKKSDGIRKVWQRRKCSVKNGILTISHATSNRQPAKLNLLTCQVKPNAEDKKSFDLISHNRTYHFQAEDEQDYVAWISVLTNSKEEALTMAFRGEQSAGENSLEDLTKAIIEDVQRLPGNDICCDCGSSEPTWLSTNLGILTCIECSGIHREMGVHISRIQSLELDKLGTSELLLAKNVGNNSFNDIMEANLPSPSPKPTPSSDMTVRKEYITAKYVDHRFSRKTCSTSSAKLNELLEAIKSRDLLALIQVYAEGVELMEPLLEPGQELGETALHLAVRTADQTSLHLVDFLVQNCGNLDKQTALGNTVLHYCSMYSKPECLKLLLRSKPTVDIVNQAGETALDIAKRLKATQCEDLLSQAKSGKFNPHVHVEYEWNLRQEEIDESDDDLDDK
Calb FLC: C. albicans growth inhibition with fluconazole, primary screen, CaCi-2 strain, Alamar Blue fluorescence; C. albicans CaCi-2 + fluconazole, 48 h; growth inhibition, % (test concentration not listed); 300,000 compounds, 0.57% hits; AID 1979, 2009;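 active = growth inhibition above about 58% in most replicates, limit read from the data, passing the limit was not always enough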;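 note: all wells also contain fluconazole at 8 µg/ml as a sub-toxic cotreatment; 0% = median of DMSO wells and 100% = median of geldanamycin control wells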
sPLA2 confirm: human group III sPLA2 inhibitors, confirmation, biochemical, QFRET, triplicate; 2,000 compounds, 34% hits; shares compounds with HGIII-sPLA2 inh; inhibition, % at 12.2 µM; recombinant hGIII-sPLA2, BODIPY PC-A2 QFRET fluorescence;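 active = mean inhibition across triplicates above the hit cutoff set in the earlier primary screen, cut at about 19% in these data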;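 note: 0% = enzyme with DMSO and 100% = DMSO wells lacking enzyme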
535nm interf: 535nm fluorescence optical interference, confirmation, artefact control for HGIII-sPLA2 inhibitor project, biochemical, QFRET; 2,000 compounds, 8.5% hits; shares compounds with HGIII-sPLA2 inh; BODIPY FL product fluorescence interference; inhibition, % at 12.2 µM;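 active = average inhibition above the solvent-only control mean plus 3 SD, cut at about 6% in these data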;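 note: 0% = DMSO with substrate plus product and 100% = DMSO with substrate alone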
The depositor's hits bear a star; u = inconclusive; x = not tested or not shown. In the library only some 2.3% were active in any assay of this set; here they are far more common.

SMILES	HGIII-sPLA2 inh	ARFGAP1 inh	SKKanGAS inh	ASAP1 inh	Calb FLC	sPLA2 confirm	535nm interf
COCCCNC(=O)CN(Cc1ccc(Cl)cc1)S(C)(=O)=O	21*	16	-1	-6	10	6	-7
CCCCn1nnc(NC(=S)NC(=O)c2cccs2)n1	23*	-2	-6	1	u	11	-5
CCN(CC)C(=O)/C(=C/c1ccc2c(c1)OCO2)NC(=O)c1ccc(Br)cc1	20*	18	-12	6	91*	4	-15
O=C(/C=C/c1cccs1)NNC(=O)c1ccccc1	20*	-6	x	-19	x	-1	-5
Cc1cccc(Oc2cc(N)cc([N+](=O)[O-])c2)c1	20*	11	3	8	17	16	-2
C=CCn1c(COc2ccc(Cl)cc2)nnc1SCC(=O)c1ccccc1	-49	x	x	x	x	x	x
